Calls of active or inactive are those of the source. The calls are words filed in the database; no cut-off is given here.
Tests used:
HOP-92 = experiment: Growth inhibition of human HOP92 cells assessed as cell growth at 10 uM after 24 hrs by SRB assay relative to control; assay type: functional; settings: HOP-92, 24 h, read-out: Activity
Procedure, shortened: (§1)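 NCI DTP one-dose screen: cells plated at density set by doubling rate, incubated overnight, then exposed to compound at 10 μM for 24 hours. Growth percentage from protein density at end versus start of experiment, relative to initial cell number.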

A549 = experiment: Growth inhibition of human A549 cells assessed as cell growth at 10 uM after 24 hrs by SRB assay relative to control; assay type: functional; settings: A549, 24 h, read-out: Activity; procedure, shortened: as §1
EKVX [1] = experiment: Growth inhibition of human EKVX cells assessed as cell growth at 10 uM after 24 hrs by SRB assay relative to control; assay type: functional; settings: read-out: Activity; procedure, shortened: as §1
[2] = Solubility of the compound in 10% 2-HPbetaCD/water solution; assay type: physicochemical; settings: buffer
Mus musculus [3] = experiment: Acute toxicity in C57BL/6 mouse assessed as lethargic movement at 20 mg/kg, ip administered as 20% 2HPbetaCD formulation on day 1 followed by redosing with 15 mg/kg, ip on day 14 measured on day 15 post first dose; assay type: organism-based; settings: in vivo
Procedure, shortened: (§2)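 Female/male not stated; C57BL/6 mice received 20 mg/kg IP on day zero in 100 μL of 20% (w/v) 2-HPβCD, then a second 15 mg/kg IP dose on day fourteen. Vehicle controls got 100 μL of 20% 2-HPβCD IP on days 0, 7, 14, 21, 25 and 29. Body weight and behaviour were monitored throughout, with survival plotted Kaplan-Meier.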

[4] = Solubility of the compound in 1% DMSO/water solution; assay type: physicochemical; settings: buffer
NCI-H460 [5] = experiment: Induction of apoptosis in human NCI-H460 cells at 40 uM up to 12 hrs using 10% 2HPbetaCD/water compound formulation by Annexin V-FITC/propidium iodide staining based fluorescence microscopic method; assay type: functional, cell-based
Procedure, shortened: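 Annexin V-FITC/propidium iodide staining of H460 cells in 6-well plates. Compound given in 10% (w/v) 2-HPβCD aqueous solution. Imaged at 12, 14, 17 and 20 h with 20× objective as merged transmitted, green and red channels. Controls: 2-HPβCD and cisplatin, 20 h.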

Mus musculus [6] = experiment: Acute toxicity in C57BL/6 mouse assessed as weight regain at 20 mg/kg, ip administered as 20% 2HPbetaCD formulation measured on day 4 to 14 post dose; assay type: organism-based; settings: in vivo; procedure, shortened: as §2
NCI-H1975 = experiment: Potency index, ratio of compound cisplatin IC50 to compound IC50 for human NCI-H1975 cells using 10% 2-HPbetaCD compound formulation; assay type: functional
NCI-H460 [7] = experiment: Antiproliferative activity against human NCI-H460 cells using 1% DMSO/water compound formulation after 72 hrs by MTT assay; assay type: functional, cell-based; settings: NCI-H460, 72 h
Procedure, shortened: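 MTT anti-proliferation on NSCLC lines. Compounds dissolved in DMSO, diluted with water to 1% DMSO, then into growth medium (max 0.032% DMSO on cells); or dissolved in 10% (w/v) 2-HPβCD in water, then diluted (max 0.008% w/w 2-HPβCD in wells; vehicle controls at 0.008%). IC50 = concentration giving 50% loss of viability versus control cells. Cisplatin dissolved in water with stirring.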

NCI-H322M [8] = experiment: Growth inhibition of human NCI-H322M cells after 24 hrs by SRB assay; assay type: functional
HOP-62 = experiment: Growth inhibition of human HOP62 cells assessed as cell growth at 10 uM after 24 hrs by SRB assay relative to control; assay type: functional; settings: HOP-62, 24 h, read-out: Activity; procedure, shortened: as §1
NCI-H23 = experiment: Growth inhibition of human NCI-H23 cells assessed as cell growth at 10 uM after 24 hrs by SRB assay relative to control; assay type: functional; settings: NCI-H23, 24 h, read-out: Activity; procedure, shortened: as §1
[9] = Aqueous solubility of the compound in water; assay type: physicochemical; settings: buffer
EKVX [10] = experiment: Growth inhibition of human EKVX cells after 24 hrs by SRB assay; assay type: functional
NCI-H460 [11] = experiment: Induction of apoptosis in human NCI-H460 cells assessed as morphological changes at 40 uM up to 3 hrs by Annexin V-FITC/propidium iodide staining based fluorescence microscopic method; assay type: functional, cell-based
NCI-H460 [12] = experiment: Disruption of mitochondrial membrane potential in human NCI-H460 cells at 40 uM up to 1 hr […] by JC1/DAPI staining based confocal microscopic method; assay type: functional, cell-based
NCI-H322M [13] = experiment: Growth inhibition of human NCI-H322M cells assessed as cell growth at 10 uM after 24 hrs by SRB assay relative to control; assay type: functional; settings: read-out: Activity; procedure, shortened: as §1

`CCc1n(Cc2ccc3ccccc3c2)cc[n+]1Cc1ccc2ccccc2c1.[Br-]` showed a growth at 10 µM (HOP-92) of -31.4%, a growth at 10 µM (A549) of 28.5% and a growth at 10 µM (EKVX [1]) of 11.9%. For the same molecule, the solubility [2] was > 4400 µg/mL, the Activity (Mus musculus [3]) was “Toxic” and the solubility [4] was “Soluble”. For the same molecule, the Activity (NCI-H460 [5]) was “inactive”, the Activity (Mus musculus [6]) was “Toxic” and the “Ratio IC50” value (NCI-H1975) was 17. It also gave an IC50 (NCI-H460 [7]) of 0.92 µM, a GI50 (NCI-H322M [8]) of 2.12 µM and an LC50 (lethal concentration 50%) (NCI-H322M [8]) of 6.71 µM. It also gave a TGI (NCI-H322M [8]) of 6.71 µM, a growth at 10 µM (HOP-62) of 11.9% and a growth at 10 µM (NCI-H23) of -14.6%. The solubility [9] was < 500 µg/mL, the GI50 (EKVX [10]) was 0.766 µM and the LC50 (EKVX [10]) was 35.8 µM. The TGI (EKVX [10]) was 5.55 µM, the Activity (NCI-H460 [11]) was “inactive” and the Activity (NCI-H460 [12]) was “Active”. It also gave a growth at 10 µM (NCI-H322M [13]) of 44.3%.

From ChEMBL document CHEMBL4002637, “Synthesis, characterization, in vitro SAR and in vivo evaluation of N,N'bisnaphthylmethyl 2-alkyl substituted imidazolium salts against NSCLC” (Bioorg Med Chem Lett, 2017)
